KCNQ1 block: human KCNQ1 channel inhibition; CHO-K1 KCNQ1, FluxOR thallium flux fluorescence; hits give high values; B-score at 10 µM; actives 1.3% (n = 310,000); AID 2642;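 active means compounds whose thallium flux B-score, printed positive for inhibition, exceeds three library SD while starting fluorescence stays within three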;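 further: channel opened by potassium depolarization with thallium stimulus after 20 min compound exposure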
KCNK9 block: blocks the human KCNK9 two-pore domain potassium channel. Q9NPC2. HEK293 KCNK9, FluxOR thallium flux fluorescence; hits give low values. B-score at 10 µM. actives 1.2% (n = 310,000);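 active means ratio B-score over 3 SD below the library mean, with starting fluorescence within 5 SD of its mean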;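 further: negative B-score means less thallium flux so channel inhibition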
Kir21 block: blocks the mouse Kir2.1 inward-rectifier potassium channel; B-score at 10 µM; actives 0.85% (n = 310,000); AID 1672; P35561; HEK293-Kir2.1, FluxOR thallium flux fluorescence; hits give low values;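 active means fluorescence ratio B-score at or below minus 3 SD of library scores, with starting-brightness B-score within 2 SD, cut at about -4.2 in these data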;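 further: channel flux triggered by added potassium and thallium sulfate stimulus; B-score of peak minus minimum fluorescence over baseline after thallium stimulus; more negative B-score means stronger Kir2.1 block with less thallium influx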
KCNK3 block: human KCNK3 channel inhibition, primary screen. CHO-KCNK3 thallium flux, FluxOR fluorescence; hits give low values. actives 0.84% (n = 340,000). O14649. B-score at 10 µM;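 active means B-score under library mean minus 4 SD, starting fluorescence ratio at most library mean plus 5 SD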;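 further: more negative B-score means stronger inhibition of thallium flux through KCNK3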
Target sequence (O14649 whole entry, looked up): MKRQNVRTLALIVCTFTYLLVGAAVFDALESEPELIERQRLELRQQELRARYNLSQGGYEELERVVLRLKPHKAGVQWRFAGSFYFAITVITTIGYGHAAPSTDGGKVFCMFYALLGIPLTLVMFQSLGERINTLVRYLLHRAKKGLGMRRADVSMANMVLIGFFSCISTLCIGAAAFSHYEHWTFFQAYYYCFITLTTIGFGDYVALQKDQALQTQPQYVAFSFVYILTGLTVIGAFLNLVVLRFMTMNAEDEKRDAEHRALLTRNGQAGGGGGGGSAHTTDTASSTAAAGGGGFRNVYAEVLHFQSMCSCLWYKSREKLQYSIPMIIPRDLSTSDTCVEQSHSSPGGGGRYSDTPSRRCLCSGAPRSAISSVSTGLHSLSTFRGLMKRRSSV
KCNQ1 act: potentiates or activates the human KCNQ1 potassium channel; CHO-K1 KCNQ1, thallium flux FluxOR fluorescence; hits give high values; B-score at 10 µM; actives 0.35% (n = 310,000); AID 2648;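 active means fluorescence ratio B-score, a plate-corrected score, at least three library SD, with initial intensity B-score within 5 SD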
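System: CHO-K1 cells stably expressing KCNQ1 / Medium: assay buffer for compound exposure, DMSO matched across wells / Reagent: thallium- and potassium-containing depolarizing buffer / Compound: one concentration, matched DMSO / Incubation: 20 min compound pretreatment at room temperature / Measured by: kinetic FluxOR fluorescence, 10 s baseline plus 110 s post-stimulus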
hERG protect: shields human hERG channel from block by proarrhythmic agents | Q12809 | CHO-hERG, FluxOR thallium flux, dofetilide IC70 present | activation (rescue from dofetilide block), less the hit threshold, % at 10 µM | actives 0.51% (n = 310,000) | AID 1511;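 active means activation above the mean of controls blocked by dofetilide plus 5 SD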;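 further: thallium influx through hERG after potassium depolarization seen as dye fluorescence rise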
A number is an active result; . = inactive; / = no result given. Hits are enriched below; roughly 3.7% of the tested compounds scored in any of these assays.

SMILES	KCNQ1 block	KCNK9 block	Kir21 block	KCNK3 block	KCNQ1 act	hERG protect
Oc1ccc2ccccc2c1/C=N/Nc1ccccc1	.	.	.	.	.	.
CCC(C(=O)OCC(=O)Nc1ccc(F)cc1)c1ccccc1 (centres undefined)	/	/	/	.	/	/
Cc1sc2nc(SCc3ccccc3)n(Cc3ccco3)c(=O)c2c1C	.	.	.	.	.	.
CC1(C)Cc2cccc(OCC(=O)OCC(=O)NCc3ccccc3)c2O1	.	.	-4.34	.	.	.
O=C(CSc1nc(-c2ccc(Cl)cc2)cs1)Nc1cccc([N+](=O)[O-])c1	6	.	.	.	.	.
COc1ccc(NC(=O)CSCC(=O)N(C)CC(=O)Nc2ccc(Cl)c(C(F)(F)F)c2)cc1	.	.	.	.	.	.
O=C(C=Cc1ccccc1O)c1ccccc1O	/	/	/	.	/	/
CN(C)C(CNC(C(=O)Nc1ccc([N+](=O)[O-])cc1Br)c1ccccc1)c1ccccc1 (centres undefined)	9	.	.	.	.	.
COc1ccc(C2(CNC(=O)c3ccccc3)CCCC2)cc1OC	.	.	.	.	.	.
CC(=O)C1CCC2C3CC=C4CC(SC(=N)N)CCC4(C)C3CCC12C (centres undefined)	/	/	/	-9.2	/	/
CN(C)c1nc(C#N)nc(N(C)C)n1	.	.	.	.	.	10
CC(C)CC(=O)NC(=S)Nc1nc(-c2ccccc2)cs1	.	.	.	.	9	.
O=C(NC(=S)Nc1cccc(Cl)c1N1CCCCC1)c1ccco1	.	.	.	.	16	.
COc1cc(C)c(S(=O)(=O)NOCc2ccccc2)c(C)c1C	.	.	-7.11	.	.	.
Cc1[nH]c2ccccc2c1C(=O)C(=O)Nc1ccc2c(c1)OCO2	.	.	.	.	.	.
N#CC1(NC(=O)COC(=O)/C=C/c2ccc3ccccc3n2)CCCCC1	.	.	.	.	.	.
COc1ccc(NC(=O)COC(=O)c2ccc(N3CCCC3=O)cc2)cc1	/	/	/	.	/	/
CCOc1ccccc1CNC(=O)Cn1nc(C)c2c(C)n(-c3ccc(C)cc3)nc2c1=O	.	.	.	.	.	.
COc1ccc([N+](=O)[O-])cc1-c1[nH]c(-c2ccc(C(=O)O)cc2)nc1-c1ccccc1	.	.	.	.	.	.
Cn1c(CNC(=O)c2ccccc2F)nnc1SCc1ccc(Cl)cc1	.	.	.	.	.	8.0
COc1ccc(-c2nn(-c3ccccc3)cc2C(=O)NC(=S)NNC(=O)c2ccncc2)cc1	.	.	.	.	.	16.7
COC(C(=O)N/N=C(\C)c1ccc(O)cc1)c1ccccc1 (centres undefined)	.	.	.	.	.	5.1
CC(C)COc1ncnc2c1sc1nc3c(cc12)COC(C)(C)C3	.	.	.	/	.	.
CCOC(=O)c1c(NC(=O)c2ccccc2C(=O)O)sc2c1CCC2	.	.	.	.	.	.
COc1ccc(C(OCC(O)CNCCc2ccccc2)c2ccc(OC)cc2)cc1 (centres undefined)	.	.	-6.7	.	.	.
SMILES	KCNQ1 block	KCNK9 block	Kir21 block	KCNK3 block	KCNQ1 act	hERG protect
Cc1ccc(C(=O)OCC(=O)Nc2sc3c(c2C#N)CCCC3)cc1NC(=O)c1ccco1	.	.	.	.	19	.
O=C(COC(=O)C1(c2ccc(Cl)cc2)CCCC1)N1CCc2ccccc21	.	.	.	.	.	.
CC(=O)c1ccc(N2CCN(S(=O)(=O)c3cccc4nsnc34)CC2)cc1	.	.	.	.	.	.
CCCCn1c(=O)n(Cc2cccc(F)c2)c(=O)c2c1ncn2Cc1ccco1	.	.	.	-10	.	.
O=Cc1ccnc(-c2ccc(OC(=O)c3ccco3)cc2)n1	.	.	-5.4	.	.	.
CCCc1nc2cc3c(cc2[nH]1)n(C)c(=O)n3C	.	.	.	.	.	.
Cc1cc(NC(=O)CSc2nc(-c3ccccc3Cl)nc3c2c(=O)n(C)c(=O)n3C)no1	.	.	.	.	.	5.4
O=c1oc(-c2ccccc2)cc(Cl)c1Cl	6	.	.	.	.	.
CC(=O)Nc1ccc(S(=O)(=O)NNC(=O)c2cccc(Cl)c2)cc1	.	.	.	.	.	.
O=C(O)c1cccc(N/N=C(\N=Nc2ccccc2)c2ccccc2)c1	6	.	.	.	.	.
COc1ccc(NC(=O)c2cc(-c3cc(OC)c(OC)c(OC)c3)nc3ccccc23)cc1OC	.	.	.	.	.	.
O=C(O)c1cc([N+](=O)[O-])ccc1C(=O)Nc1ccccc1	.	.	.	.	.	.
N#CC1=C(N)C(C#N)(C#N)C(c2cccnc2)C2CCCC=C12 (centres undefined)	.	.	.	/	.	.
O=C(NC(=S)Nc1ccccc1N1CCCCC1)c1ccc(F)cc1Cl	.	.	.	.	10	.
O=C(N/N=C/c1ccc2ncccc2c1)c1ccco1	6	.	.	.	.	.
C=CCNCc1cccn1-c1sc2c(c1C#N)CCCC2	.	.	.	.	.	.
CCOc1ccc2c3c(c(=O)oc2c1OCC)CCCC3	.	-7.27	.	.	.	.
N#Cc1ccc(-c2nnnn2-c2ccc3c(c2)OCO3)cc1	.	.	.	.	.	4.8
c1ccc(-c2csc(N3CCN(c4ccccn4)CC3)n2)cc1	.	-6.7	.	.	.	.
Cn1c(N)c(C(=O)COC(=O)c2ccc3c(c2)C(=O)N(c2ccc(Cl)cc2)C3=O)c(=O)n(C)c1=O	.	.	.	.	.	.
O=C(NC1CCCCC1)C(c1ccc2ncccc2c1)N(Cc1cccs1)C(=O)c1cccs1 (centres undefined)	.	.	.	.	.	.
Cc1ccc(C)c(NC(=S)NNC(=O)c2csc3c2CCCC3)c1	.	.	.	.	11	.
COc1ccc(-c2csc(NC(=S)NC(=O)c3cccs3)n2)cc1Br	.	.	.	.	9	8.6
CC(Sc1nnc(C2CC2)n1C1CC1)C(=O)Nc1ccccc1C#N (centres undefined)	/	/	/	.	/	/
CC(C)Cn1c(N)c(C(=O)COC(=O)c2c(O)c(Cl)cc(Cl)c2Cl)c(=O)n(C)c1=O	/	/	/	-10	/	/
Cc1c(NC(=S)NC(=O)c2sc3ccccc3c2Cl)cccc1C(=O)O	.	.	.	.	.	.
O=C(C[C@@H]1C/C=C\C[C@H](Cc2ccc(F)cc2)C(=O)OC[C@@H]2CCCN2C1=O)N[C@H](CO)Cc1ccccc1	/	/	/	.	/	/
CCOC(=O)c1ccccc1OC(=O)CS(=O)c1ccccc1[N+](=O)[O-] (centres undefined)	6	.	.	.	.	.
